ChEMBL document CHEMBL1135063, “Cytotoxic and antibacterial activity of 2-oxopurine derivatives” (Bioorg Med Chem Lett, 2002)
Values after ≈ are worked out from the molar mass of the structure shown.

Legend:
K562 [1] = assay: Cytotoxicity against chronic myelogenous leukemia cell line K-562 was determined by measuring [3H]thymidine incorporation after 48 h; assay type: functional, cell-based; settings: Homo sapiens
In short: (§1)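 K-562 cells in RPMI 1640 with 10% FCS, 2 mM L-glutamine and kanamycin, humidified 5% CO2. Log-phase cells seeded at 2 × 10^4 cells/mL and exposed to compound (DMSO, 0.05% final) over a 10 to 0.078 range for 48 h. Cells were then pulsed 2 h with [3H]-thymidine, filter-harvested and cell-associated radioactivity counted. Percent inhibition or IC50 is reported with SD.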

K562 [2] = assay: Cytotoxicity against chronic myelogenous leukemia cell line K-562 was determined by measuring [3H]thymidine incorporation at a concentration 10 ug/mL after 48 h; assay type: functional; settings: Homo sapiens; in short: as §1
K562 [3] = assay: Concentration that reduces [3H]thymidine incorporation by 50% in chronic myelogenous leukemia cell line K-562 after 5 h; assay type: functional, cell-based; settings: Homo sapiens
In short: (§2)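 K-562 cells in RPMI 1640 with 10% FCS, 2 mM L-glutamine and kanamycin, 5% CO2. Log-phase cells seeded at 4 × 10^4 cells/mL and exposed to compound (DMSO, 0.05% final) over a 10 to 0.078 range for 5 h. Cells were then pulsed 2 h with [3H]-thymidine, harvested onto fiberglass filters and counted. IC50 is the concentration inhibiting incorporation by 50%. Values are given with SD.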

K562 [4] = assay: Cytotoxicity against chronic myelogenous leukemia cell line K-562 was determined by measuring [3H]thymidine incorporation at a concentration of 10 ug/mL after 5 h; assay type: functional; settings: Homo sapiens; in short: as §2
K562 [5] = assay: Cytotoxicity against chronic myelogenous leukemia cell line K-562 was determined by measuring [3H]-thymidine incorporation at a concentration of 1.25 ug/mL after 5 h; assay type: functional; settings: Homo sapiens; in short: as §2
K562 [6] = assay: Cytotoxicity against chronic myelogenous leukemia cell line K-562 was determined by measuring [3H]thymidine incorporation at a concentration of 1.25 ug/mL after 48 h; assay type: functional; settings: Homo sapiens; in short: as §1
K562 [7] = assay: Cytotoxicity against chronic myelogenous leukemia cell line K-562 was determined by measuring [3H]thymidine incorporation at a concentration 1 ug/mL after 48 h; assay type: functional; settings: Homo sapiens; in short: as §1
K562 [8] = assay: Cytotoxicity against chronic myelogenous leukemia cell line K-562 was determined by measuring [3H]thymidine incorporation at a concentration of 1 ug/mL after 5 h; assay type: functional; settings: Homo sapiens; in short: as §2
K562 [9] = assay: Cytotoxicity against chronic myelogenous leukemia cell line K-562 was determined by measuring [3H]thymidine incorporation at a concentration of 10 ug/mL after 48 h; assay type: functional; settings: Homo sapiens; in short: as §1
Lacticaseibacillus casei [10] = assay: Tested for antibacterial activity against Lactobacillus casei; assay type: functional
[11] = tested on: Mycobacterium tuberculosis; assay: Tested for percent inhibition against Mycobacterium tuberculosis at concentration of 12.5 ug/mL; assay type: functional
In short: (§3)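 M. tuberculosis H37Rv (ATCC 27294) grown in BACTEC 12B medium; inhibition read out by Microplate Alamar Blue assay.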

Lacticaseibacillus casei [12] = assay: Tested for inhibitory effect on Gram-positive bacterium; Lactobacillus casei; assay type: functional
K562 [13] = assay: Cytotoxicity against chronic myelogenous leukemia cell line K-562 was determined by measuring [3H]thymidine incorporation after 5 h; assay type: functional, cell-based; settings: Homo sapiens; in short: as §2
[14] = tested on: Mycobacterium tuberculosis; assay: Antibacterial activity was evaluated against Mycobacterium tuberculosis; assay type: functional; in short: as §3
[15] = tested on: Mycobacterium tuberculosis; assay: Tested for antibacterial activity against Mycobacterium tuberculosis; assay type: functional; in short: as §3
K562 [16] = assay: Cytotoxicity against chronic myelogenous leukemia cell line K-562 was determined by measuring [3H]thymidine incorporation at a concentration of 1.00 ug/mL after 48 h; assay type: functional; settings: Homo sapiens; in short: as §1
Mycobacterium avium = assay: Tested for percent inhibition against Mycobacterium avium at 12.5 ug/mL; assay type: functional
Vero = assay: Tested for inhibition against Vero cells at 12.5 ug/mL; assay type: functional, cell-based; settings: Chlorocebus sabaeus
[17] = tested on: Mycobacterium tuberculosis; assay: Tested for percent inhibition against Mycobacterium tuberculosis at 12.5 ug/mL; assay type: functional; in short: as §3
K562 [18] = assay: Cytotoxicity against chronic myelogenous leukemia cell line K-562 was determined by measuring [3H]thymidine incorporation at a concentration of 1.00 ug/mL after 5 h; assay type: functional; settings: Homo sapiens; in short: as §2
[19] = tested on: Mycobacterium tuberculosis; assay: Tested for percent inhibition against Mycobacterium tuberculosis at a concentration of 12.5 ug/mL; assay type: functional; in short: as §3
K562 [20] = assay: Cytotoxicity against chronic myelogenous leukemia cell line K-562 determined using [3H]thymidine incorporation at a concentration of 1.00 ug/mL after 48 h; assay type: functional; settings: Homo sapiens; in short: as §1
K562 [21] = assay: Cytotoxicity against chronic myelogenous leukemia cell line K-562 determined using [3H]thymidine incorporation at a concentration 10 ug/mL after 48 h; assay type: functional; settings: Homo sapiens; in short: as §1
[22] = tested on: Mycobacterium tuberculosis; assay: Tested for percent inhibition against Mycobacterium tuberculosis at 12.5 ug/mL concentration; assay type: functional; in short: as §3

| Structure (SMILES) | IC50 (K562 [1]) [µg/mL] | inhibition at 10 µg/mL (K562 [2]) [%] | IC50 (K562 [3]) [µg/mL] | inhibition at 10 µg/mL (K562 [4]) [%] | inhibition at 1.25 µg/mL (K562 [6]) [%] | also measured |
| --- | --- | --- | --- | --- | --- | --- |
| O=c1nc2c(ncn2Cc2ccccc2)c(C(F)(F)F)n1Cc1ccccc1 | > 10 | 11 | – | – | – | – |
| CCC1(c2ccccc2)c2ncn(Cc3ccccc3)c2NC(=O)N1Cc1ccccc1 (configuration not stated) | – | 80 | – | – | – | – |
| CC(C)c1c2ncn(Cc3ccccc3)c2nc(=O)n1Cc1ccccc1 | > 10 | 18 | – | – | – | – |
| CC(C)C1c2ncn(Cc3ccccc3)c2NC(=O)N1Cc1ccccc1 (configuration not stated) | 10 (≈ 27.7 µM) | 51 | – | – | – | – |
| O=C1Nc2c(ncn2Cc2ccccc2)C(C#CC2CC2)(C(F)(F)F)N1Cc1ccccc1 (configuration not stated) | 0.2 (≈ 0.444 µM) | 100 | 0.4 (≈ 0.888 µM) | 94 | 99 | inhibition at 1.25 µg/mL (K562 [5]): 66% |
| O=C1Nc2[nH]cnc2C(C#CC2CC2)(C(F)(F)F)N1 (configuration not stated) | > 1 | – | > 1 | – | – | inhibition at 1 µg/mL (K562 [7]): 0.8%; inhibition at 1 µg/mL (K562 [8]): 0.3% |
| O=c1nc2c(cn1Cc1ccccc1)ncn2Cc1ccccc1 | > 10 | – | > 10 | 16 | 5.7 | inhibition at 10 µg/mL (K562 [9]): 37%; inhibition at 1.25 µg/mL (K562 [5]): 4.4% |
| O=C1Nc2c(ncn2Cc2ccccc2)C(C#CC2CC2)N1Cc1ccccc1 (configuration not stated) | 1.3 (≈ 3.4 µM) | 98 | 1.6 (≈ 4.18 µM) | 90 | 42 | inhibition at 1.25 µg/mL (K562 [5]): 35% |
| O=c1nc2c(ncn2Cc2ccccc2)c(-c2cccs2)n1Cc1ccccc1 | – | – | – | – | – | MIC (Lacticaseibacillus casei [10]): > 10 µg/mL; inhibition at 12.5 µg/mL [11]: 0% |
| O=C1Nc2c(ncn2Cc2ccccc2)C(C(F)(F)F)N1Cc1ccccc1 (configuration not stated) | 2 (≈ 5.18 µM) | 97 | 10 (≈ 25.9 µM) | 51 | 26 | inhibition at 1.25 µg/mL (K562 [5]): 15.4% |
| CC1c2ncn(Cc3ccccc3)c2NC(=O)N1Cc1ccccc1 (configuration not stated) | 1.4 (≈ 4.21 µM) | 98 | 2.5 (≈ 7.52 µM) | 76.4 | 33 | – |
| O=C1N(Cc2ccccc2)c2nc[nH]c2C(c2ccccc2)N1Cc1ccccc1 (configuration not stated) | > 10 | 32 | – | – | – | MIC (Lacticaseibacillus casei [12]): 10 µg/mL (≈ 25.3 µM) |
| Sc1ncnc2nc[nH]c12 [MERCAPTOPURINE ANHYDROUS] | 0.4 (≈ 2.63 µM) | – | – | – | – | IC50 (K562 [13]): 8.5 µg/mL (≈ 55.9 µM) |
| Clc1nc(-c2cccs2)c2ncn(Cc3ccccc3)c2n1 | – | – | – | – | – | MIC [14]: 1.56 µg/mL (≈ 4.77 µM) |
| O=c1nc2c(ncn2Cc2ccccc2)c(C#CC2CC2)n1Cc1ccccc1 | 0.2 (≈ 0.526 µM) | 97 | 0.4 (≈ 1.05 µM) | 98 | 100 | inhibition at 1.25 µg/mL (K562 [5]): 98% |
| O=C1Nc2ncn(Cc3ccccc3)c2C(c2ccccc2)N1Cc1ccccc1 (configuration not stated) | > 10 | 48 | – | – | – | – |
| O=c1nc2c(ncn2Cc2ccccc2)c(C#Cc2ccccc2)n1Cc1ccccc1 | 0.7 (≈ 1.68 µM) | 100 | 1 (≈ 2.4 µM) | – | – | MIC (Lacticaseibacillus casei [10]): > 10 µg/mL; MIC [15]: 12.5 µg/mL (≈ 30 µM); inhibition at 1 µg/mL (K562 [16]): 90%; inhibition at 12.5 µg/mL (Mycobacterium avium): 60%; IC50 (Vero): < 0.2 µg/mL; inhibition at 12.5 µg/mL [17]: 95%; inhibition at 1 µg/mL (K562 [18]): 48% |
| O=c1nc2c(ncn2Cc2ccccc2)c(-c2ccco2)n1Cc1ccccc1 | – | – | – | – | – | MIC (Lacticaseibacillus casei [10]): > 10 µg/mL; inhibition at 12.5 µg/mL [19]: 0% |
| O=C1Nc2c(ncn2Cc2ccccc2)C(C#Cc2ccccc2)N1Cc1ccccc1 (configuration not stated) | 0.8 (≈ 1.91 µM) | – | 1.4 (≈ 3.35 µM) | – | – | inhibition at 1 µg/mL (K562 [20]): 59%; inhibition at 1 µg/mL (K562 [18]): 20%; inhibition at 10 µg/mL (K562 [21]): 100% |
| O=C1Nc2c(ncn2Cc2ccccc2)C(c2ccccc2)N1Cc1ccccc1 (configuration not stated) | 0.2 (≈ 0.507 µM) | 90 | 5.1 (≈ 12.9 µM) | 69 | 85 | inhibition at 1.25 µg/mL (K562 [5]): 9.1% |
| O=c1nc2c(ncn2Cc2ccccc2)c(-c2ccccc2)n1Cc1ccccc1 | – | 70 | – | – | – | MIC (Lacticaseibacillus casei [10]): > 10 µg/mL; inhibition at 12.5 µg/mL [22]: 0% |
